Laboratory results: ChEMBL document CHEMBL2417507, “Synthesis and bioevaluation of some new isoniazid derivatives” (Bioorg Med Chem, 2013)
Converted amounts (≈) assume the structure as drawn. The source made the active and inactive calls. No cut-off for these calls is given here.

Assays:
[1] = test system: Morganella morganii; assay: Antibacterial activity against Morganella morganii 2810 assessed as growth inhibition at 1 mg/mL after 24 hrs by agar-disk diffusion technique; assay type: functional, organism-based
Summary of the method: (§1)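 Agar-disk diffusion, adapted: plates seeded with 0.5 McFarland suspension prepared from 24 h cultures; 5 µL of a 1 mg/mL compound solution spotted onto the seeded solid medium; incubated 24 h at 37 °C. Stocks made in DMSO.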

[2] = test system: HCT-8; assay: Induction of apoptosis in human HCT8 cells assessed as late apoptotic cells at 25 ug/mL after 24 hrs by Annexin V-FITC and propidium iodide staining-based flow cytometric analysis (reference value: 2.97%); assay type: cell-based; conditions: hct-8, 24 h
[3] = test system: HCT-8; assay: Cytotoxicity against human HCT8 cells at 25 ug/mL after 24 hrs by trypan blue exclusion assay; assay type: cell-based; conditions: hct-8, 24 h
Summary of the method: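 HCT8 cells (3 × 10^5 per 3.5-cm well) treated 24 h, then trypsinised, spun and resuspended in PBS. Suspension mixed 1:1 with 0.4% trypan blue for 1 min and viable/non-viable cells counted on a haemocytometer. Each experiment repeated three times.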

[4] = test system: Acinetobacter baumannii; assay: Antibacterial activity against Acinetobacter baumannii 192 assessed as growth inhibition at 1 mg/mL after 24 hrs by agar-disk diffusion technique; assay type: functional, organism-based; summary of the method: as §1
[5] = test system: Acinetobacter baumannii; assay: Antibacterial activity against Acinetobacter baumannii 122 assessed as growth inhibition at 1 mg/mL after 24 hrs by agar-disk diffusion technique; assay type: functional, organism-based; summary of the method: as §1
[6] = test system: Acinetobacter baumannii; assay: Antibacterial activity against Acinetobacter baumannii 125 assessed as growth inhibition at 1 mg/mL after 24 hrs by agar-disk diffusion technique; assay type: functional, organism-based; summary of the method: as §1
[7] = test system: Staphylococcus aureus; assay: Antibacterial activity against Staphylococcus aureus assessed as growth inhibition at 1 mg/mL after 24 hrs by agar-disk diffusion technique; assay type: functional, organism-based; summary of the method: as §1
[8] = test system: HCT-8; assay: Cell cycle arrest in human HCT8 cells assessed as accumulation at S phase at 12.5 ug/mL after 24 hrs by propidium iodide staining-based flow cytometric analysis (reference value: 39.43%); assay type: ADME; conditions: hct-8, 24 h
[9] = test system: Acinetobacter baumannii; assay: Antibacterial activity against Acinetobacter baumannii 135 assessed as growth inhibition at 1 mg/mL after 24 hrs by agar-disk diffusion technique; assay type: functional, organism-based; summary of the method: as §1
[10] = test system: HCT-8; assay: Induction of apoptosis in human HCT8 cells assessed as early apoptotic cells at 25 ug/mL after 24 hrs by Annexin V-FITC and propidium iodide staining-based flow cytometric analysis (reference value: 1.57%); assay type: cell-based; conditions: hct-8, 24 h
[11] = test system: Acinetobacter baumannii; assay: Antibacterial activity against Acinetobacter baumannii 247 assessed as growth inhibition at 1 mg/mL after 24 hrs by agar-disk diffusion technique; assay type: functional, organism-based; summary of the method: as §1
[12] = test system: Pseudomonas putida; assay: Antibacterial activity against Pseudomonas putida 160 assessed as growth inhibition at 1 mg/mL after 24 hrs by agar-disk diffusion technique; assay type: functional, organism-based; summary of the method: as §1
[13] = test system: Klebsiella pneumoniae; assay: Antibacterial activity against Klebsiella pneumoniae 1756 assessed as growth inhibition at 1 mg/mL after 24 hrs by agar-disk diffusion technique; assay type: functional, organism-based; summary of the method: as §1
[14] = test system: HCT-8; assay: Cell cycle arrest in human HCT8 cells assessed as accumulation at G2/M phase at 12.5 ug/mL after 24 hrs by propidium iodide staining-based flow cytometric analysis (reference value: 13.83%); assay type: ADME; conditions: hct-8, 24 h
[15] = test system: Pseudomonas aeruginosa; assay: Antibacterial activity against Pseudomonas aeruginosa 1144 assessed as growth inhibition at 1 mg/mL after 24 hrs by agar-disk diffusion technique; assay type: functional, organism-based; summary of the method: as §1
[16] = test system: HCT-8; assay: Cell cycle arrest in human HCT8 cells assessed as accumulation at G0/G1 phase at 12.5 ug/mL after 24 hrs by propidium iodide staining-based flow cytometric analysis (reference value: 46.43%); assay type: ADME; conditions: hct-8, 24 h
[17] = test system: Enterobacter cloacae; assay: Antibacterial activity against Enterobacter cloacae 1845 assessed as growth inhibition at 1 mg/mL after 24 hrs by agar-disk diffusion technique; assay type: functional, organism-based; summary of the method: as §1
[18] = test system: Radical scavenging activity; assay: Antioxidant activity assessed as DPPH radical scavenging activity at 0.1 mg/mL after 30 mins under dark conditions by spectrophotometric analysis relative to control; assay type: functional
Summary of the method: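 Compounds dissolved in methanol at 0.1 mg/mL; 0.2 mL mixed with 1.8 mL of 2 × 10^-4 M DPPH in methanol and kept in the dark 30 min. Absorbance read at 517 nm. The blank was DPPH plus methanol. TAC (%) = (Abs initial − Abs 30 min)/Abs initial × 100.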

[19] = test system: Pseudomonas aeruginosa; assay: Antibacterial activity against Pseudomonas aeruginosa ATCC 27853 assessed as growth inhibition at 1 mg/mL after 24 hrs by agar-disk diffusion technique; assay type: functional, organism-based; summary of the method: as §1
[20] = test system: Staphylococcus hominis; assay: Antibacterial activity against Staphylococcus hominis 1813 assessed as growth inhibition at 1 mg/mL after 24 hrs by agar-disk diffusion technique; assay type: functional, organism-based; summary of the method: as §1
[21] = test system: Citrobacter koseri; assay: Antibacterial activity against Citrobacter koseri 1742 assessed as growth inhibition at 1 mg/mL after 24 hrs by agar-disk diffusion technique; assay type: functional, organism-based; summary of the method: as §1
[22] = test system: Pseudomonas aeruginosa; assay: Antibacterial activity against Pseudomonas aeruginosa 165 assessed as growth inhibition at 1 mg/mL after 24 hrs by agar-disk diffusion technique; assay type: functional, organism-based; summary of the method: as §1
[23] = test system: Acinetobacter baumannii; assay: Antibacterial activity against Acinetobacter baumannii 136 assessed as growth inhibition at 1 mg/mL after 24 hrs by agar-disk diffusion technique; assay type: functional, organism-based; summary of the method: as §1
[24] = test system: HCT-8; assay: Induction of apoptosis in human HCT8 cells assessed as necrotic cells at 25 ug/mL after 24 hrs by Annexin V-FITC and propidium iodide staining-based flow cytometric analysis (reference value: 7.73%); assay type: cell-based; conditions: hct-8, 24 h
[25] = test system: Proteus mirabilis; assay: Antibacterial activity against Proteus mirabilis 1751 assessed as growth inhibition at 1 mg/mL after 24 hrs by agar-disk diffusion technique; assay type: functional, organism-based; summary of the method: as §1
[26] = test system: Mycobacterium tuberculosis; assay: Antimycobacterial activity against Mycobacterium tuberculosis after 8 days by micro plate Alamar Blue assay; assay type: functional; conditions: 192 h
Summary of the method: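 Clinical M. tuberculosis strain grown in Middlebrook 7H9 broth. Compounds were dissolved in DMSO and serially diluted twofold on the plate, final 25 to 0.012 µg/mL. Plates were sealed and held 8 days at 37 °C. Alamar Blue with 10% Tween 80 (1:1) was then added for another 24 h at 37 °C. MIC was the lowest concentration preventing the blue-to-pink change.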

[27] = Induction of apoptosis in human HCT8 cells assessed as viable cells at 25 ug/mL after 24 hrs by Annexin V-FITC and propidium iodide staining-based flow cytometric analysis (reference value: 87.7%); assay type: cell-based, HCT-8; conditions: read-out: Activity
[28] = test system: Enterococcus faecalis; assay: Antibacterial activity against Enterococcus faecalis 2920 assessed as growth inhibition at 1 mg/mL after 24 hrs by agar-disk diffusion technique; assay type: functional, organism-based; summary of the method: as §1
[29] = test system: Escherichia coli; assay: Antibacterial activity against Escherichia coli 1777 assessed as growth inhibition at 1 mg/mL after 24 hrs by agar-disk diffusion technique; assay type: functional, organism-based; summary of the method: as §1

## NC(S)(/C=C/c1ccc(Cl)cc1)NNC(=O)c1ccncc1 (centres undefined)
[1]
  growth inhibition (GI): Active
[2]
  Activity: 19.3%
[3]
  Activity: Toxic
[4]
  growth inhibition (GI): Active
[5]
  growth inhibition (GI): Active
[6]
  growth inhibition (GI): Active
[7]
  growth inhibition (GI): Active
[8]
  Activity: 29.41%
[9]
  growth inhibition (GI): Active
[10]
  Activity: 1.63%
[11]
  growth inhibition (GI): Active
[12]
  growth inhibition (GI): Active
[13]
  growth inhibition (GI): Active
[14]
  Activity: 15.59%
[15]
  growth inhibition (GI): Active
[16]
  Activity: 52.35%
[17]
  growth inhibition (GI): Active
[18]
  TAC: 25.7%
[19]
  growth inhibition (GI): Active
[20]
  growth inhibition (GI): Active
[21]
  growth inhibition (GI): Active
[22]
  growth inhibition (GI): Active
[23]
  growth inhibition (GI): Active
[24]
  Activity: 23.7%
[25]
  growth inhibition (GI): Active
[26]
  MIC: 6.25 µg/mL (≈ 18.7 µM)
[27]
  viability at 24 h, 25 ug/mL: 55.4%
[28]
  growth inhibition (GI): Active
[29]
  growth inhibition (GI): Active
